A selection: hits, their analogues and other compounds. The true share with any hit is near 3%.
Apaf-1 inh – inhibitors of human Apaf-1 apoptosome; O14727; reconstituted apoptosome caspase-3 activity, DEVD-Rh110 fluorescence; inhibition, % at 20 µM; 0.71% of 330,000 active; active = inhibition of at least 40% at 20 µM;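 note: plate controls were DMSO wells for no effect and DEVD-CHO caspase inhibitor wells for full effect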
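Material: cell-free apoptosome with Apaf-1, procaspase-3 and caspase-9; Buffer or medium: Hepes pH 7.5 with detergent and BSA; Reagent: cytochrome c trigger plus (Z-DEVD)2-Rh110 caspase-3 substrate; Times: compound with Apaf-1, dATP, procaspase-3 30 min, then 50 min reaction, room temperature; Technique: Rh110 fluorescence intensity.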
SENP8 block-1 – SENP8 (human) protease inhibition; recombinant SENP8, Nedd8 substrate fluorescence; inhibition, % at 20 µM; 0.64% of 360,000 active; AID 602440; in the data active = inhibition mostly above about 40%, no sharp cut-off; inactive = mostly below about 27%
SENP7 inh – inhibitors of human SENP7 protease | Q9BQF6 | inhibition, % at 5 µM | 1.5% of 330,000 active | recombinant SENP7, Z-RLRGG-aminoluciferin luminescence, 40 min;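 active = inhibition above about 50% at the single test dose, limit read from the data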;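 note: plate controls were DMSO with enzyme for no effect and no enzyme buffer wells for full effect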
UBC13 inh – inhibitors of human UBC13 polyubiquitin chain formation; TR-FRET; inhibition, % at 20 µM; P61088; 0.47% of 330,000 active; AID 485273; in the data active = inhibition above about 45%, passing the limit was not always enough
Target sequence (P61088 whole entry, looked up): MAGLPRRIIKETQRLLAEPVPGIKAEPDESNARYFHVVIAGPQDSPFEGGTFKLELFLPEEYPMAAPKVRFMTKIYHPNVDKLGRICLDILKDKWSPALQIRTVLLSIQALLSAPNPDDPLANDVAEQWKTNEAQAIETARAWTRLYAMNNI
SENP8 block-2 – inhibitors of human SENP8 protease; inhibition, % at 10 µM; 1.2% of 330,000 active; Q96LD8; AID 2540; purified SENP8, Z-RLRGG-aminoluciferin cleavage, luminescence; in the data active = inhibition above about 50%
SENP6 inh – SENP6 protease inhibition; Q9GZR1; Recombinant SENP6 catalytic domain, aminoluciferin luminescence; inhibition, % at 10 µM; 1.8% of 330,000 active; AID 2599;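 active = inhibition above about 50% at the single tested dose, limit read from the data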;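 note: plate controls were DMSO wells with enzyme for no effect and DMSO wells lacking enzyme for full effect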
Target sequence (Q9GZR1 628-1112 limits assumed): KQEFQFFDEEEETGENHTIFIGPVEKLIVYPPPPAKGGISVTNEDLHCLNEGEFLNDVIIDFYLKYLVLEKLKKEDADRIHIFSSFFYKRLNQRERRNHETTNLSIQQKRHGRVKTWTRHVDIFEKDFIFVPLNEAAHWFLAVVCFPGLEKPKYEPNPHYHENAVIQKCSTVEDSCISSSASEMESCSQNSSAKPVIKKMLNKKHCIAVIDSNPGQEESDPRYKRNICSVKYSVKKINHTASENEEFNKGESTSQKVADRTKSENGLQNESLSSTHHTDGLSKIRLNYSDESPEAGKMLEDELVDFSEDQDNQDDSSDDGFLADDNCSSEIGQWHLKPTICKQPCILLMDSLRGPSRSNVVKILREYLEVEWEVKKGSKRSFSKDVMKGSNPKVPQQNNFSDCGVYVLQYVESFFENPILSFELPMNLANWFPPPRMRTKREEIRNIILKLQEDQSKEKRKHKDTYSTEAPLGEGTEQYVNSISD
SENP8 conf – confirmation of human SENP8 protease inhibitors; shares compounds with SENP8 block-1; 15% of 1,400 active; purified SENP8, Nedd8-AMC/pro-Nedd8 cleavage fluorescence, 30 min; inhibition, % at 25 µM; in the data active = inhibition mostly above about 39%, no sharp cut-off; inactive = mostly below about 34%
* = called active by the depositor; i = inactive; ? = inconclusive; nt = no result given.

SMILES	Apaf-1 inh	SENP8 block-1	SENP7 inh	UBC13 inh	SENP8 block-2	SENP6 inh	SENP8 conf
COc1ccc(S(=O)(=O)NC(=O)C2(C)CCN2C(=O)Cc2ccc(C(C)(C)C)cc2)cc1 (centres undefined)	nt	14	nt	nt	nt	nt	nt
C[n+]1cccc2cccc([O-])c21	nt	96*	nt	nt	nt	nt	58*
CC(C)N(Cc1ccccc1)S(=O)(=O)c1ccc(-n2cccn2)cc1	nt	8	nt	nt	nt	nt	nt
CC(C)N(C(=O)CSc1nn2c(=O)c(C(C)(C)C)nnc2s1)c1ccccc1	4	40*	0	-3	0	-13	10
COc1cc(F)ccc1-c1csc(C(C)(O)c2ccc(F)c(F)c2)n1 (centres undefined)	nt	6	nt	nt	nt	nt	nt
CC(=O)c1cccc(NC(=O)C2Cc3c(-c4cccc(F)c4)ccnc3O2)c1 (centres undefined)	nt	5	nt	nt	nt	nt	nt
COc1ccc(/C=N\Nc2ccc([N+](=O)[O-])cc2[N+](=O)[O-])c(C(=O)O)c1OC	-7	48*	9	-76	5	-2	22
CCC(=O)c1coc2ccc(O)cc12	10	-19	-12	21	-8	9	nt
CNc1ncnc(Sc2ccc(Cl)cc2)c1[N+](=O)[O-]	-13	42*	0	4	8	-3	4
Nn1c(-c2ccccc2Cl)nnc1-c1ccccc1Cl	-3	40*	9	-3	-6	13	9
Oc1cc(Nc2cccnc2)cc2cccnc12	3	-175	12	17	-4	2	nt
COc1ccc(N(CCC#N)C(=O)/C(C#N)=C\c2cccs2)cc1	2	34*	-2	-10	-11	-19	10
Clc1ccccc1OCc1nc(-c2ccc(Br)o2)no1	11	15	-4	13	3	-4	nt
CCN(CC)CC(=O)Nc1ccc2c(c1)N(C(=O)CN(CC)CC)c1ccccc1CC2	11	40*	7	3	4	7	55*
O=C(CCC(=O)N1CCc2ccccc2C1)N1CCN(S(=O)(=O)c2ccccc2)CC1	16	43*	3	8	7	17	64*
O=C1NC(c2ccc(Cl)c([N+](=O)[O-])c2)Nc2ccccc21 (centres undefined)	-5	6	8	0	-5	-7	nt
CCOC(=O)c1cnc2c(-c3ccccc3)c(C)nn2c1N	8	-346	1	9	-7	-14	nt
CCOC(=O)c1nn(-c2ccc(OC)cc2)c(=O)c2c(N)scc12	20	41*	-6	-18	3	25	53*
Cc1nc(NC(=O)c2ccccc2)sc1-c1csc(Nc2ccc(F)cc2)n1	-13	nt	20	-18	48	45	nt
CCCCNC(=O)C1(C)CCC(=O)N1C1CCN(Cc2ccccc2)CC1 (centres undefined)	nt	12	nt	nt	nt	nt	nt
O=C(CCCCCNC(=O)N1CCn2c1nc1ccccc12)N[C@H](C(=O)O)c1ccccc1	2	52*	3	-8	2	2	20
COc1ccc(CN(C)CCCn2cnc3c(SC)ncnc32)cc1OC	nt	-2	nt	nt	nt	nt	nt
Cc1noc(C)c1NC(=O)N(C)C[C@H]1OCc2cnnn2CCCC(=O)N([C@H](C)CO)C[C@H]1C	nt	21	nt	nt	nt	nt	nt
O=[N+]([O-])c1cc([N+](=O)[O-])c2n[nH]c(-c3ccccc3)c2c1	6	35*	5	-12	6	-11	8
O=C(O)c1cccc(NC2=C(Cl)C(=O)c3ccccc3C2=O)c1	nt	-67	nt	nt	nt	nt	nt
SMILES	Apaf-1 inh	SENP8 block-1	SENP7 inh	UBC13 inh	SENP8 block-2	SENP6 inh	SENP8 conf
Cc1nc([N+](=O)[O-])c(Br)n1CC(=O)c1ccc(Cl)cc1	-1	42*	5	-6	7	8	12
FC(F)(F)c1ccccc1Cc1c(-c2ccccc2)nc2ccc(Br)cn12	nt	-8	nt	nt	nt	nt	nt
COc1ccc(OCC(=O)OCC(=O)NC2CCCCC2C)cc1 (centres undefined)	-15	46*	2	16	5	6	10
O=[N+]([O-])c1c(Nc2ccccc2O)cc(Cl)c2nonc12	14	42*	-5	-63	-4	12	12
CN(C)c1ccc(NC(=O)c2ccc(COc3cccc(Cl)c3)o2)cc1	21	36	-9	-3	-11	-23	nt
CC(C)CCNC(=O)C1(c2cccs2)CCOCC1	-13	41*	-4	-14	-8	17	4
CCCCN1C2=C(C(=O)CC(C)(C)C2)C(c2ccccc2)C2=C1c1ccccc1C2=O (centres undefined)	36	54*	18	-17	0	-4	13
Cc1cc(=O)n(-c2ccc(O)cc2)[nH]1	21	79*	6	-24	-7	-7	38*
Cc1cc2nc(-c3ccco3)c(Cc3ccccc3C(F)(F)F)n2c(C)c1Br	nt	-17	nt	nt	nt	nt	nt
CCOC(=O)c1nc(NNC(=O)c2ccc([N+](=O)[O-])cc2)sc1C	-2	41*	5	-40	-2	20	2
CC(C)NC(=O)c1ccc(CN2CCc3ccccc3C2)cc1	1	44*	2	2	8	-8	7
CCOc1nc(-c2ccc(OC)cc2)ccc1-c1noc(-c2ccncc2)n1	nt	14	nt	nt	nt	nt	nt
C[C@@H]1CN(Cc2nc(-c3cccs3)no2)C[C@H](C)O1	-1	42*	-13	-8	-11	1	-6
CCCCOc1ccc(/C=N/NC(=S)Nc2cc(C)ccc2C)cc1	35	5	-2	-11	2	10	nt
Cc1[nH][nH]c(=O)c1C(c1ccc(-c2ccccc2C(=O)O)o1)c1c(C)[nH][nH]c1=O	nt	49*	nt	nt	nt	nt	38*
CCN(CC(=O)NC(C)(C)C)Cc1nc2c(Br)cc(Br)cc2c(=O)[nH]1	2	41*	-4	?	-10	2	25
CC(=O)c1cccc(-c2ccnc3c2CC(C(=O)Nc2ccc(F)c(Cl)c2)O3)c1 (centres undefined)	nt	7	nt	nt	nt	nt	nt
COc1ccc(S(=O)(=O)Nc2ccc(Cl)cn2)cc1	-11	5	5	-1	-2	7	nt
COc1ccc(NC(=O)CSc2nc3ccccc3c(=O)n2Cc2cccs2)c(OC)c1	-12	nt	2	9	10	-2	nt
C/C(=N\NC(=O)c1[nH]c2c([N+](=O)[O-])cc(C)cc2c1-c1ccccc1)c1cccnc1	22	60*	4	6	3	-8	13
COc1cccc(S(=O)(=O)Nc2ccc3c(c2)C(=O)N(C)C[C@H](OC)[C@H](C)CN[C@@H](C)CO3)c1	nt	20	nt	nt	nt	nt	nt

Screens: PubChem, Sanford-Burnham Center for Chemical Genomics
